According to the M2OR odorant receptor database:

Biological target: T1, OR10S1 (Homo sapiens) (UniProt Q8NGN2)
T1 sequence (whole entry): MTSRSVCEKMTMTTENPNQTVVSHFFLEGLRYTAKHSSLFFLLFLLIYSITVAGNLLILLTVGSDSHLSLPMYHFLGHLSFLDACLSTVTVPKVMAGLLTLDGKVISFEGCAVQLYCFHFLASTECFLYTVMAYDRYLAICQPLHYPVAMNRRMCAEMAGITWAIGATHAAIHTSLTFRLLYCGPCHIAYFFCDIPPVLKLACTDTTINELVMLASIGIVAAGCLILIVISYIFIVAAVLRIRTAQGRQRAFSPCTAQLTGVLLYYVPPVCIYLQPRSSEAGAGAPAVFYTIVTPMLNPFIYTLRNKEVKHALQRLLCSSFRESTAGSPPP
Settings: stereoisomer not certain
Summary of the method: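 Whether a receptor–molecule pair is responsive (active) rests on the original authors' judgment that its measured signal was statistically different from baseline. Pairs without that judgment are non-responsive (inactive). Sources used varied assay methods, commonly transient luciferase assays in mammalian cell lines.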
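Further: active if original authors judged signal statistically different from baseline.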

Row | Structure (SMILES) | odorant receptor agonist call
1 | CCCCCCCCCCCCCCCC(=O)[O-].[H+] | inactive
2 | CCCCCCCCCCCCCCCCCC(=O)[O-].[H+] | inactive
3 | CC1=CCC2CC1C2(C)C (stereo unspecified) | inactive
4 | CCCCCCCC(=O)OCC | inactive
5 | CCCCCCCCCCCCCCCCCC(=O)OC | inactive
6 | CCCCCCCCCCCCO | active
7 | CC(=O)O | inactive
8 | CCCCCCCCCCCCCCC(=O)O | inactive
9 | CCCC(=O)CC | inactive
10 | CCC(O)CC | inactive
11 | CCCCCCCCCCCC(=O)O | inactive
12 | CCCCCCCCCCCCCCCC(=O)OC | inactive
13 | COc1ccc2[nH]cc(CCNC(C)=O)c2c1 | inactive
14 | Cc1cnc(C)cn1 | inactive
15 | CCCCOCC(C)O (stereo unspecified) | inactive
16 | CCCCCCCCCCCCCC(=O)OC | inactive

Row | Structure (SMILES) | odorant receptor agonist call
17 | C=C(C)C1CC=C(C)CC1 (stereo unspecified) | inactive
18 | C=C1CCC2CC1C2(C)C (stereo unspecified) | inactive
19 | CC(O)C(=O)[O-].[H+] (stereo unspecified) | inactive
20 | CCCCCCCCCCCCCC(=O)O | inactive
21 | CCCCC(=O)C(C)=O | inactive
22 | CCCCCCCCCCCCCCCC(=O)OCC | inactive
23 | CCCCCCCC(=O)OC | inactive
24 | CCCO | inactive
25 | CCCCCCCCCCCCCC(=O)OCC | inactive
26 | Cc1ccc(C(C)C)cc1 | inactive
27 | CC(C)=CCCC(C)=CCCC(C)=CCO | inactive
28 | CC(C=O)Cc1ccc(C(C)(C)C)cc1 (stereo unspecified) | active
29 | CCCCCCCCCCCCCCCCCC(=O)OCC | inactive
30 | CCCCCCCCCC(=O)OCC | inactive
31 | CCCCCCCCCCCC(=O)OCC | inactive
